19 compounds from ChEMBL document CHEMBL1122854, “Novel bis[1,6-dihydro-6,6-dimethyl-1,3,5-triazine-2,4-diamines] as antitrypanosomal agents” (1985) can be followed below.

Molecules are shown by their SMILES. “And” between values parts separate entries of the source, which are not always exact repeats. Identical values can stand only once.

What all share (format): functional
Details in all cases: route subcutaneous

For assay [1], the system named is Trypanosoma brucei rhodesiense. Put plainly: Anti-trypanosomal activity against Trypanosoma rhodesiense infections in mice, 26 mg/kg administered subcutaneously. In short, it runs like this:
(§1)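 Six-week-old IUR/HA Swiss mice (30-32 g), 5 per dose, infected ip with 0.5 mL of a 1:50 000 dilution of heparinized heart blood from donor mice infected 3 days before (Wellcome CT strain). Single sc dose in peanut oil about 2 h post-inoculation. Deaths before day 4 counted toxic. ΔMST versus untreated controls; survivors at 30 days counted cured.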

Assay [2] relates to Trypanosoma brucei rhodesiense. Put plainly: Antitrypanosomal activity against Trypanosoma rhodesiense infections in mice, 3.3 mg/kg administered subcutaneously. An outline of the steps: as §1
The test system of assay [3] is Trypanosoma brucei rhodesiense. Put plainly: Antitrypanosomal activity was evaluated against Trypanosoma rhodesiense infections in mice, at dose 106 mg/kg, administered subcutaneously;Toxic. An outline of the steps:
(§2)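 IUR/HA Swiss mice (six weeks old, 30-32 g) infected i.p. with Wellcome CT strain T. rhodesiense. A single subcutaneous dose in peanut oil was given about 2 h after inoculation, with five mice per dose level. Positive control was stilbamidine or 2-hydroxystilbamidine isethionate at 40 mg/kg. Deaths before day 4 were scored toxic, and 30-day survivors cured.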

Assay [4] has as its system Trypanosoma brucei rhodesiense. Put plainly: Antitrypanosomal activity against Trypanosoma rhodesiense infections in mice, 106 mg/kg administered subcutaneously. An outline of the steps:
as §1

Assay [5] relates to Trypanosoma brucei rhodesiense. Put plainly: Antitrypanosomal activity against Trypanosoma rhodesiense infections in mice, 424 mg/kg administered subcutaneously. In short, it runs like this:
as §2

Assay [6] has as its system Trypanosoma brucei rhodesiense. Nature of the assay: Antitrypanosomal activity was evaluated against Trypanosoma rhodesiense infections in mice, at dose 1.6 mg/kg, administered subcutaneously. An outline of the steps:
as §1

In assay [7] the test system is Trypanosoma brucei rhodesiense. Nature of the assay: (§3) Antitrypanosomal activity was evaluated against Trypanosoma rhodesiense infections in mice, at dose 26 mg/kg, administered subcutaneously;Toxic. In short, it runs like this:
as §2

The test system of assay [8] is Trypanosoma brucei rhodesiense. Put plainly: Antitrypanosomal activity against Trypanosoma rhodesiense infections in mice, 6.6 mg/kg administered subcutaneously. An outline of the steps:
as §1

The test system of assay [9] is Mus musculus. Nature of the assay: Antitrypanosomal activity was evaluated against Trypanosoma rhodesiense infections in mice, at dose 13 mg/kg, administered subcutaneously;Toxic. In short, it runs like this: as §2
For assay [10], the system named is Mus musculus. Nature of the assay: Antitrypanosomal activity was evaluated against Trypanosoma rhodesiense infections in mice, at dose 212 mg/kg, administered subcutaneously;Toxic. In short, it runs like this: as §2
The subject of assay [11] is Mus musculus. Put plainly: Antitrypanosomal activity was evaluated against Trypanosoma rhodesiense infections in mice, at dose 212 mg/kg, administered subcutaneously;Cures. In short, it runs like this:
as §2

Assay [12] relates to Mus musculus. Nature of the assay: Antitrypanosomal activity was evaluated against Trypanosoma rhodesiense infections in mice, at dose 106 mg/kg, administered subcutaneously;Cures. An outline of the steps: as §2
For assay [13], the system named is Trypanosoma brucei rhodesiense. Put plainly: (§4) Antitrypanosomal activity was evaluated against Trypanosoma rhodesiense infections in mice, at dose 53 mg/kg, administered subcutaneously. An outline of the steps: as §1
Assay [14] concerns Mus musculus. Nature of the assay: Antitrypanosomal activity was evaluated against Trypanosoma rhodesiense infections in mice, at dose 26 mg/kg, administered subcutaneously;Cures. An outline of the steps:
as §2

Assay [15] relates to Trypanosoma brucei rhodesiense. Nature of the assay: (§5) Antitrypanosomal activity was evaluated against Trypanosoma rhodesiense infections in mice, at dose 424 mg/kg, administered subcutaneously;Toxic. In short, it runs like this: as §2
Assay [16] has as its system Mus musculus. Put plainly: Antitrypanosomal activity was evaluated against Trypanosoma rhodesiense infections in mice, at dose 53 mg/kg, administered subcutaneously;Cures. In short, it runs like this:
as §2

Assay [17] relates to Mus musculus. Put plainly: Antitrypanosomal activity was evaluated against Trypanosoma rhodesiense infections in mice, at dose 424 mg/kg, administered subcutaneously;Cures. In short, it runs like this: as §2
Assay [18] relates to Trypanosoma brucei rhodesiense. Put plainly: (§6) Antitrypanosomal activity was evaluated against Trypanosoma rhodesiense infections in mice, at dose 212 mg/kg, administered subcutaneously. In short, it runs like this: as §1
In assay [19] the test system is Trypanosoma brucei rhodesiense. Put plainly: Antitrypanosomal activity was evaluated against Trypanosoma rhodesiense infections in mice, at dose 424 mg/kg, administered subcutaneously. An outline of the steps: as §1
Assay [20] has as its system Mus musculus. Nature of the assay: (§7) Antitrypanosomal activity was evaluated against Trypanosoma rhodesiense infections in mice, at dose 26 mg/kg, administered subcutaneously. An outline of the steps:
as §2

For assay [21], the system named is Trypanosoma brucei rhodesiense. Put plainly: Antitrypanosomal activity was evaluated against Trypanosoma rhodesiense infections in mice, at dose 106 mg/kg, administered subcutaneously. An outline of the steps:
as §2

The subject of assay [22] is Trypanosoma brucei rhodesiense. The description is as §7. In short, it runs like this: as §2
The test system of assay [23] is Mus musculus. Nature of the assay: Antitrypanosomal activity was evaluated against Trypanosoma rhodesiense infections in mice, at dose 13 mg/kg, administered subcutaneously. An outline of the steps: as §2
The subject of assay [24] is Mus musculus. Nature of the assay: Antitrypanosomal activity was evaluated against Trypanosoma rhodesiense infections in mice, at dose 6.6 mg/kg, administered subcutaneously. An outline of the steps: as §2
For assay [25], the system named is Mus musculus. The description is as §6. An outline of the steps:
as §2

In assay [26] the test system is Mus musculus. Nature of the assay: Antitrypanosomal activity was evaluated against Trypanosoma rhodesiense infections in mice, at dose 106 mg/kg, administered subcutaneously; Cures. An outline of the steps:
as §2

The test system of assay [27] is Mus musculus. Put plainly: Antitrypanosomal activity was evaluated against Trypanosoma rhodesiense infections in mice, at dose 53 mg/kg, administered subcutaneously; Cures. An outline of the steps: as §2
Assay [28] deals with Mus musculus. The assay is described as §5. An outline of the steps:
as §2

In assay [29] the test system is Mus musculus. Put plainly: Antitrypanosomal activity was evaluated against Trypanosoma rhodesiense infections in mice, at dose 6.6 mg/kg, administered subcutaneously;Cures. An outline of the steps:
as §2

Assay [30] relates to Mus musculus. Nature of the assay: Antitrypanosomal activity was evaluated against Trypanosoma rhodesiense infections in mice, at dose 13 mg/kg, administered subcutaneously;Cures. In short, it runs like this: as §2
Assay [31] has as its system Mus musculus. Described as §3. An outline of the steps: as §2
Assay [32] concerns Mus musculus. The assay is described as §4. An outline of the steps: as §2

As for `CC1(C)N=C(N)N=C(N)N1c1ccc(OCCCCOc2ccc(N3C(N)=NC(N)=NC3(C)C)cc2)cc1.Cl.Cl`, the “Delta MST” value in assay [1] was 0.3 days; in [2], 0.2 days; in assay [4] it was 1 days; in assay [6] it was 0 days; in assay [8], 0 days. In addition, the Toxic was 4 in assay [3], 5 in assay [5] and 1 in assay [7].

Turning to `CC(C)(c1ccc(N2C(N)=NC(N)=NC2(C)C)cc1)c1ccc(N2C(N)=NC(N)=NC2(C)C)cc1.Cl.Cl`, the “Delta MST” value is 1.3 days in assay [1], 1.8 days in assay [4] and 0.9 days in assay [8]. In addition, the Toxic stood at 2 in assay [3], 5 in [5], 1 in [9] and 1 in assay [7].

`Cl.Cl.NC1=NC2(CCCCC2)N(c2ccc(CCc3ccc(N4C(N)=NC(N)=NC45CCCCC5)cc3)cc2)C(N)=N1`: the Toxic in assay [10] and in assay [15] was 1 throughout. Besides, the “Delta MST” value turned out to be 1.3 days in assay [1], 9 days in assay [13], 12 days in [4] and 11 days in [18]. In addition, the Cures in [11] was found to be 3; in [12], 3; in assay [14] it was 2; in [16] it was 2; in [17], 4.

On to `CC1(C)N=C(N)NC(Nc2ccc(CCc3ccc(NC4=NC(C)(C)N=C(N)N4)cc3)cc2)=N1.Cl`, for which the “Delta MST” value was found to be 0.2 days in assay [1], 0.8 days in assay [4] and 0 days in assay [19]. The same compound gave a Toxic in assay [15] of 3.

As for `Cc1ccc(N2C(N)=NC(N)=NC2(C)C)cc1N1C(N)=NC(N)=NC1(C)C.Cl.Cl`, the “Delta MST” value in [1] is -0.1 days; in assay [2] it was 0.2 days; in assay [6], 0.2 days; in assay [8], 0 days. For the same compound, the Toxic worked out at 2 in assay [20], 5 in assay [21] and 5 in [5].

As to `CC1(C)N=C(N)N=C(N)N1c1ccc(OCCCCCOc2ccc(N3C(N)=NC(N)=NC3(C)C)cc2)cc1.Cl.Cl`, the Toxic in assay [22], in assay [23], in assay [21] and in assay [5] was 5 each time. Moreover, the “Delta MST” value was 0.2 days in assay [2], 0 days in assay [6] and 0.4 days in [8].

Regarding `CC1(C)N=C(N)N=C(N)N1c1ccc(OCCCCCCOc2ccc(N3C(N)=NC(N)=NC3(C)C)cc2)cc1.Cl.Cl`, the Toxic in assay [22] was determined as 5; in [23], 5; in assay [21] it was 5; in [5] it was 5; in [24] it was 1.

Turning to `CC1(C)N=C(N)N=C(N)N1c1cccc(N2C(N)=NC(N)=NC2(C)C)c1.Cl.Cl`, the “Delta MST” value in assay [1], in assay [2], in [6] and in assay [8] was 0 days each time. The Toxic in assay [22] came to 1; in assay [21] it was 5; in [5], 5.

As to `CC1(C)N=C(N)N=C(N)N1c1ccc(C(c2ccccc2)c2ccc(N3C(N)=NC(N)=NC3(C)C)cc2)cc1.Cl.Cl`, the Toxic in assay [25] came out at 2; in assay [21], 2; in [5], 5. Further, the “Delta MST” value in assay [13] (53 mg/kg) was 2.3 days and 2.8 days; in assay [4], 4.3 days; in assay [18], 4.3 days.

On to `Cc1ccc(N2C(N)=NC(N)=NC2(C)C)cc1NC(=O)Nc1cc(N2C(N)=NC(N)=NC2(C)C)ccc1C.Cl.Cl`, for which the “Delta MST” value in [1], in assay [4] and in assay [19] was -0.1 days each time. This compound also gave a Toxic in assay [15] of 3.

In the case of `Cl.Cl.NC1=NC(c2ccccc2)N(c2ccc(CCc3ccc(N4C(N)=NC(N)=NC4c4ccccc4)cc3)cc2)C(N)=N1` (stereo not given), the “Delta MST” value was determined as 4.1 days in [1], 0.4 days in assay [2], 2.2 days in assay [18] and 0 days in assay [8]. Moreover, the Cures worked out at 4 in assay [11]; 5 in assay [26]; 5 in assay [27]; 1 in [14]; 3 in [17]. In assay [28], this compound came in with a Toxic of 2.

As for `CC1(C)N=C(N)N=C(N)N1c1cc(Cl)c(N2C(N)=NC(N)=NC2(C)C)c(Cl)c1.Cl.Cl`, the Toxic in assay [10] is reported as 4. For the same compound, the “Delta MST” value in [13] and in [18] was -0.2 days throughout.

On to `CC1(C)N=C(N)N=C(N)N1c1ccc(CC(Cc2ccc(N3C(N)=NC(N)=NC3(C)C)cc2)C(=O)O)cc1.Cl.Cl`, for which the entries for the “Delta MST” value in assay [1], in [4] and in [19] were 0 days, 0.2 days and 0 days, respectively. The same compound had a Toxic in assay [15] of 2.

In the case of `COc1cc(-c2ccc(N3C(N)=NC(N)=NC3(C)C)c(OC)c2)ccc1N1C(N)=NC(N)=NC1(C)C.Cl.Cl`, the “Delta MST” value in assay [1] came out at 8.9 days; in assay [2], 7.2 days; in assay [13], 4.9 days; in [4], 11.2 days; in assay [6], 2.2 days; in [18] it was 3.2 days. In assay [8], the “Delta MST” value was found to be 13.5 days. For the same compound, the Cures was 2 in assay [11]; 3 in assay [29]; 2 in [12]; 4 in assay [14]; 3 in assay [30]; 3 in assay [16]. Moreover, the Toxic in assay [5] is on record as 5.

As to `CC1(C)N=C(N)N=C(N)N1c1ccc2c(c1)S(=O)(=O)c1cc(N3C(N)=NC(N)=NC3(C)C)ccc1C2.Cl.Cl`, the “Delta MST” value in assay [1] is 0 days; in assay [2], 0 days; in [4], -0.3 days; in [6], 0 days; in assay [8], 0.2 days. In addition, the Toxic in assay [3] is 4; in assay [5], 5.

As to `Cc1cc(N2C(N)=NC(N)=NC2(C)C)ccc1CCc1ccc(N2C(N)=NC(N)=NC2(C)C)cc1C.Cl.Cl`, the “Delta MST” value in assay [1] was found to be 1.4 days; in [2], 0.4 days; in assay [6] it was 0.8 days; in assay [8], 1 days. The Toxic came out at 5 in [21], 5 in assay [5] and 3 in [31].

With `Cc1ccc(NC(=O)Nc2ccc(C)c(N3C(N)=NC(N)=NC3(C)C)c2)cc1N1C(N)=NC(N)=NC1(C)C.Cl.Cl`, the “Delta MST” value in assay [1] and in assay [4] was 0 days in each case. Moreover, the Toxic came to 2 in assay [3], 5 in assay [5] and 2 in [7].

On to `CC1(C)N=C(N)N=C(N)N1c1ccc(NC(=O)Nc2ccc(N3C(N)=NC(N)=NC3(C)C)cc2)cc1.Cl.Cl`, for which the Toxic was 5 in [32], 5 in assay [21], 5 in [5] and 1 in assay [7]. This compound also displayed a Cures in assay [14] of 1.

Regarding `CC1(C)N=C(N)N=C(N)N1c1cccc2c(N3C(N)=NC(N)=NC3(C)C)cccc12.Cl.Cl`, the Delta MST in assay [1] was 1.1 days; in assay [4] it was -0.3 days; in assay [19], -0.3 days. In [15], the Toxic is listed as 3.
